Calls of active or inactive are those of the source. The calls are words filed in the database; no cut-off is given here.

The target of series [1] is T1, Beta-2 adrenergic receptor (Homo sapiens, UniProt P07550). Briefly: Agonist activity at human beta2 adrenergic receptor in human BEAS-2B cells by cAMP accumulation assay. It counts as functional, cell-based.
The target of series [2] is T1, Beta-2 adrenergic receptor. As to the kind of experiment: Displacement of [3H]dihydroalprenolol from human beta2 adrenergic receptor expressing cell membrane by competition binding assay.
For series [3], the species on record is Homo sapiens. Briefly: Selectivity ratio of Ki for human beta1 adrenergic receptor to Ki for human beta2 adrenergic receptor. In a few lines:
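Competition binding used [3H]dihydroalprenolol as tracer on plasma membranes from cells expressing recombinant human β1- or β2-adrenoceptors. Selectivity is the ratio β1 Ki/β2 Ki.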

The target in series [4] is T1, Beta-2 adrenergic receptor. As to the kind of experiment: Agonist activity at human beta2 adrenergic receptor expressed in cells by cAMP accumulation assay. Format: functional, cell-based.
Series [5] concerns the target Beta-3 adrenergic receptor (Homo sapiens, UniProt P13945). Briefly: Agonist activity at human beta3 adrenergic receptor expressed in cells by cAMP accumulation assay. It counts as functional, cell-based. A digest of the protocol:
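cAMP accumulation read-out in a recombinant cell line heterologously expressing the human β3-adrenoceptor.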

Series [6] has as its target Beta-1 adrenergic receptor (Homo sapiens, UniProt P08588). Briefly: Agonist activity at human beta1 adrenergic receptor expressed in cells by cAMP accumulation assay. It counts as functional, cell-based.
Series [7] concerns Cavia porcellus. Briefly: Bronchoprotection activity against acetylcholine-induced guinea pig bronchoconstriction model at 1 to 100 ug/ml administered as nebulized dosing measured after 72 hrs. Format: functional, organism-based. In a few lines: (§1)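 Guinea pigs received the compound by nebulizer, and testing took place 72 h after treatment. Pulmonary resistance was measured by head-out plethysmograph in anesthetized, spontaneously breathing animals. Bronchoconstriction was induced by increasing intravenous acetylcholine doses. The ACh dose doubling baseline resistance (PD2) was calculated.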

Series [8] concerns Cavia porcellus. Briefly: Bronchoprotection activity against acetylcholine-induced guinea pig bronchoconstriction model administered as nebulized dosing measured after 72 hrs. Format: functional, organism-based. In a few lines:
as §1

A short description of series [9]: Oral bioavailability in dog. It counts as ADME, organism-based, Canis lupus familiaris. The following applies: in vivo.
The target of series [10] is hERG (KCNH2) (Homo sapiens, UniProt Q12809). Briefly: Inhibition of human ERG at 40 nM.
hERG (KCNH2), sequence (Q12809 whole entry): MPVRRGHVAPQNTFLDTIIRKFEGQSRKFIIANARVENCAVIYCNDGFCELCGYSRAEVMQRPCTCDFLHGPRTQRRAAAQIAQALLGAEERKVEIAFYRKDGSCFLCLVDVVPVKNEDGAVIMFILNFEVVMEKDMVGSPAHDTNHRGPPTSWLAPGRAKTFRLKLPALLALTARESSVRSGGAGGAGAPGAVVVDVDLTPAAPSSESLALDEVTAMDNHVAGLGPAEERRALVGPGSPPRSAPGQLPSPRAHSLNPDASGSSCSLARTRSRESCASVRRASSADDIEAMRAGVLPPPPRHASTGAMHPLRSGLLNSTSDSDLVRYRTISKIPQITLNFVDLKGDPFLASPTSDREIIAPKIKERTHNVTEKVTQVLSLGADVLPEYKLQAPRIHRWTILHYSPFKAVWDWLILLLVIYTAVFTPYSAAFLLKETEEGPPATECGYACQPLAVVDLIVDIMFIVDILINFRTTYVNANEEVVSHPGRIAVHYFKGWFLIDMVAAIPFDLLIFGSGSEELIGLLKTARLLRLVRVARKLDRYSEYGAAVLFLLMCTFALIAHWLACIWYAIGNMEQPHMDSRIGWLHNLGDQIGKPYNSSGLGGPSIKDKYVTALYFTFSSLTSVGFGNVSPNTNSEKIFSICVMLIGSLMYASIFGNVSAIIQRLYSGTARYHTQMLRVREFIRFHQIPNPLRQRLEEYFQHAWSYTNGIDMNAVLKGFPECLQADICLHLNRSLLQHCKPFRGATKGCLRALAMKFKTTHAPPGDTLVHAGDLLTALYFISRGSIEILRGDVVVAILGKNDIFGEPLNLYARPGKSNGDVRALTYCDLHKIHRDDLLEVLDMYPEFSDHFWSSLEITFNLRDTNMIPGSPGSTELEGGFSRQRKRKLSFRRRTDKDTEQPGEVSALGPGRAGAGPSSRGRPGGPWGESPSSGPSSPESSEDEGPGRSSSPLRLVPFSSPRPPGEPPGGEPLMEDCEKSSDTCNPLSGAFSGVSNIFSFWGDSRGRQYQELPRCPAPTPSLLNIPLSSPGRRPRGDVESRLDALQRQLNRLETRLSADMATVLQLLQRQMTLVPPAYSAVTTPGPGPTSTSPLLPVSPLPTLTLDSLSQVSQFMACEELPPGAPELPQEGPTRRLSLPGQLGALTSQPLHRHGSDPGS
Series [11] is filed under the species Homo sapiens. As to the kind of experiment: Inhibition of muscarinic receptor (unknown origin) at 1 uM.
Series [12] is described as follows: Clearance in dog. It counts as ADME, organism-based, Canis lupus familiaris. The following applies: in vivo.
The nature of series [13]: Oral bioavailability in rat. It counts as ADME, organism-based. The following applies: in vivo.
Series [14] deals with Cavia porcellus. As to the kind of experiment: Bronchoprotection activity against acetylcholine-induced guinea pig bronchoconstriction model at >= 30 ug/ml administered as nebulized dosing measured after 72 hrs. Format: functional, organism-based. A digest of the protocol: as §1
Series [15] deals with T2, Muscarinic acetylcholine receptor M2 (Homo sapiens, UniProt P08172).
T2 sequence (P08172 whole entry): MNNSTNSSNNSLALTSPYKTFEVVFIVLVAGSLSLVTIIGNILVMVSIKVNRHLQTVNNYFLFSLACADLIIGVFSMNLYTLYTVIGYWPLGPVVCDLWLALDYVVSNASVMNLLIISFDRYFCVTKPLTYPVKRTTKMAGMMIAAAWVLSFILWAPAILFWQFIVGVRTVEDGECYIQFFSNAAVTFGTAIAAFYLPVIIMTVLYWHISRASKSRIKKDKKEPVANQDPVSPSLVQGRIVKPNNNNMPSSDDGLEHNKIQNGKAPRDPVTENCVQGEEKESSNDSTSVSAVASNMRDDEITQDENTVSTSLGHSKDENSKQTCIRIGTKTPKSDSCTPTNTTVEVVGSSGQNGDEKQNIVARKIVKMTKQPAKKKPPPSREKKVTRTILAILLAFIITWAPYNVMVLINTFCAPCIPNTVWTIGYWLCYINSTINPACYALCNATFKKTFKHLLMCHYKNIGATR
Briefly: Inhibition of muscarinic acetylcholine receptor M2 (unknown origin).

Series [16] can be described thus: Clearance in rat. Format: ADME, organism-based. The following applies: in vivo.
Series [17] is described as follows: Dissociation constant, pKa of the compound. It counts as physicochemical.

Beta-1 adrenergic receptor, sequence (P08588 whole entry): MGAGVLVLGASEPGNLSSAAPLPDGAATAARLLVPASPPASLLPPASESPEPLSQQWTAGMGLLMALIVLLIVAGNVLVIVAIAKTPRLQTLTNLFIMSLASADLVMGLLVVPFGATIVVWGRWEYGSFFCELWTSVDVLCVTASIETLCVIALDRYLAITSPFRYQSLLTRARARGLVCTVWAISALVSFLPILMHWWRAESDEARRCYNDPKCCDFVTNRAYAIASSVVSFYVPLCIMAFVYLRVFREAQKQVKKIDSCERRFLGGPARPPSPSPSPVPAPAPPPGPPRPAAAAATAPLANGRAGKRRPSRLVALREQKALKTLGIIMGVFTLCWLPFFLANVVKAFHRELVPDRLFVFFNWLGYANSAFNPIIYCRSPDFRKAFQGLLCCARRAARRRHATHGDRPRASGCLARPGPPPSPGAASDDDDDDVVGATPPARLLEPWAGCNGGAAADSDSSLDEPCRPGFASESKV
T1 sequence (P07550 whole entry): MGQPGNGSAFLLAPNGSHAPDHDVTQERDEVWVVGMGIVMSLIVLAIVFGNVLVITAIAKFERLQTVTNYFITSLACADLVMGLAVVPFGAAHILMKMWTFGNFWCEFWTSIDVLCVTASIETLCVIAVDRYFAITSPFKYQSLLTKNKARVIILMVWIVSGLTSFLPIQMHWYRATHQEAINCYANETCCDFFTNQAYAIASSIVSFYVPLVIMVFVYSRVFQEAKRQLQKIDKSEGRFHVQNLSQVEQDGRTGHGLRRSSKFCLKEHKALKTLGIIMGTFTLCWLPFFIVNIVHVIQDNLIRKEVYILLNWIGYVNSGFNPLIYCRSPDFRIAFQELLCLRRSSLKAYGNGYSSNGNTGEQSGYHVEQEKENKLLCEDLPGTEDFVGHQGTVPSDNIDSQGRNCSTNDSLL
Beta-3 adrenergic receptor, sequence (P13945 whole entry): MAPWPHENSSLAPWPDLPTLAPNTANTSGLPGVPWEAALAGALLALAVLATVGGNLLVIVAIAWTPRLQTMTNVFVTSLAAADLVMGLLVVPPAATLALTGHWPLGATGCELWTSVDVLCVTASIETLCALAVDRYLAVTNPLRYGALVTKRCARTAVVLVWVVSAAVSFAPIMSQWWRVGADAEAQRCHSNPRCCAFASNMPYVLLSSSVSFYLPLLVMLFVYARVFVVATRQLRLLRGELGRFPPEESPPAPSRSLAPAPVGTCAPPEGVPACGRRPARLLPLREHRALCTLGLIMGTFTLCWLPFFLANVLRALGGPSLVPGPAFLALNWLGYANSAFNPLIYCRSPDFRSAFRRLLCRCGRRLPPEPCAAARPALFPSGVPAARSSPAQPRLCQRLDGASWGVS

On to `CC(C)(C)OC(=O)NCCOc1ccc(Nc2ccc(CCNC[C@H](O)c3ccc(O)c4[nH]c(=O)ccc34)cc2)cc1`, for which the concentration giving a half-maximal response (EC50) in [1] is 2.51 nM; in series [4] it was 0.501 nM; in series [5], 12.6 nM; in series [6], 12.6 nM. Further, in series [2], the inhibition constant (Ki) was 20 nM. Moreover, the Ratio Ki in series [3] was 26.

Regarding `CS(=O)(=O)N1CCN(CCOc2ccc(Nc3ccc(CCNC[C@H](O)c4ccc(O)c5[nH]c(=O)ccc45)cc3)cc2)CC1`, the half-maximal effective concentration (EC50) in series [1] is 6.31 nM; in [4] it was 0.631 nM; in [5] it was 31.6 nM; in [6], 7.94 nM. This compound showed an inhibition constant (Ki) in series [2] of 31.6 nM. The Ratio Ki in series [3] is 30.

As to `COc1ccc(Nc2ccc(CCNC[C@H](O)c3ccc(O)c4[nH]c(=O)ccc34)cc2)cc1-c1ccccc1CN`, the EC50 in series [1] is 0.794 nM; in series [4] it was 0.126 nM; in series [5], 6.31 nM; in series [6], 2.51 nM. Affinity in series [2] was put at a Ki of 3.16 nM. For the same compound, the Ratio Ki in series [3] was 20.

As to `COc1ccc(Nc2ccc(CCNC[C@H](O)c3ccc(O)c4[nH]c(=O)ccc34)cc2)cc1-c1ccc(CN)cc1`, the concentration giving a half-maximal response (EC50) is 0.501 nM in series [1], 0.1 nM in series [4], 10 nM in series [5] and 2.51 nM in series [6]. The compound also had a Ki in series [2] of 1.26 nM. Moreover, the Ratio Ki in series [3] was found to be 101. For the same compound, in series [7], the outcome was Active.

As to `O=CNc1cc([C@@H](O)CNCCc2ccc(NC[C@H](O)c3ccccc3)cc2)ccc1O` [MILVETEROL], the Ratio Ki in [3] amounted to 2910. This compound gave an EC50 in series [5] of 39.8 nM.

Consider `CC(C)(N)COc1ccc(Nc2ccc(CCNC[C@H](O)c3ccc(O)c4[nH]c(=O)ccc34)cc2)cc1-c1ccccc1`, for which the EC50 is 0.631 nM in series [1], 0.0631 nM in [4], 7.94 nM in [5] and 1.58 nM in series [6]. In series [2], this compound gave a Ki of 1 nM. Moreover, the Ratio Ki in [3] is 140.

For the compound `NCCCOc1ccc(Nc2ccc(CCNC[C@H](O)c3ccc(O)c4[nH]c(=O)ccc34)cc2)cc1`, the EC50 in series [1] was 0.631 nM; in [4], 0.158 nM; in series [5], 39.8 nM; in [6] it was 7.94 nM. Besides, the affinity in [2] corresponds to a Ki of 5.01 nM. Further, the Ratio Ki in [3] worked out at 95.

`O=C(NCCOc1ccc(Nc2ccc(CCNC[C@H](O)c3ccc(O)c4[nH]c(=O)ccc34)cc2)cc1)c1ccccc1`: the half-maximal effective concentration (EC50) was 1.58 nM in series [1], 0.501 nM in [4], 12.6 nM in series [5] and 2 nM in series [6]. This compound showed a Ki in series [2] of 10 nM. In [3], the Ratio Ki came to 13.

Regarding `NCCOCCOc1ccc(Nc2ccc(CCNC[C@H](O)c3ccc(O)c4[nH]c(=O)ccc34)cc2)cc1`, the EC50 in series [1] is 0.631 nM; in [4], 0.158 nM; in [5], 39.8 nM; in series [6] it was 7.94 nM. The Ki in [2] was 6.31 nM. The Ratio Ki in series [3] amounted to 95.

Regarding `O=c1ccc2c([C@@H](O)CNCCc3ccc(Nc4ccc(OCCN5CCOCC5)cc4)cc3)ccc(O)c2[nH]1`, the half-maximal effective concentration (EC50) is 3.16 nM in series [1], 0.316 nM in series [4], 50.1 nM in series [5] and 12.6 nM in series [6]. Moreover, the affinity in series [2] corresponds to a Ki of 20 nM. The Ratio Ki in series [3] is 41.

With `NCCCCOc1ccc(Nc2ccc(CCNC[C@H](O)c3ccc(O)c4[nH]c(=O)ccc34)cc2)cc1`, the concentration giving a half-maximal response (EC50) was 0.631 nM in [1], 0.126 nM in series [4], 39.8 nM in series [5] and 7.94 nM in [6]. Besides, in series [2], the Ki is 5.01 nM. Moreover, the Ratio Ki in [3] is 85.

On to `NCCOc1ccc(Nc2ccc(CCNC[C@H](O)c3ccc(O)c4[nH]c(=O)ccc34)cc2)cc1`, for which the concentration for a half-maximal effect (EC50) in [1] was 0.501 nM; in series [4] it was 0.1 nM; in series [5], 39.8 nM; in series [6], 7.94 nM. Moreover, the inhibition constant (Ki) in [2] is 6.31 nM. In [3], the Ratio Ki turned out to be 64.

In the case of `CCOc1ccc(Nc2ccc(CCNC[C@H](O)c3ccc(O)c4[nH]c(=O)ccc34)cc2)cc1`, the concentration for a half-maximal effect (EC50) was 2 nM in series [1] and 0.251 nM in [4]. Further, the affinity in series [2], expressed as Ki, was 12.6 nM. Besides, in series [3], the Ratio Ki was found to be 72. Moreover, in series [8], the result was inactive.

In the case of `CC(C)(N)COc1ccc(Nc2ccc(CCNC[C@H](O)c3ccc(O)c4[nH]c(=O)ccc34)cc2)cc1`, the EC50 in [1] was 1 nM; in [4], 0.0794 nM; in series [5], 63.1 nM; in series [6] it was 6.31 nM. Also, the inhibitory constant (Ki) in [2] was 6.31 nM; in series [15], 631 nM. Also, the bioavailability in [9] was found to be 5%; in [13], 1%. Besides, the Ratio Ki in [3] turned out to be 64. In series [10], this compound had an inhibition at 0.04 µM of 7%. Moreover, in [11], the inhibition result is “Active”. In addition, the clearance was 40 mL/min/kg in series [12] and 6.67 mL/min/kg in series [16]. The result in [14] was Active. For the same compound, the Activity entry in series [8] was “Dose-dependent effect”.

For the compound `COc1ccc(Nc2ccc(CCNC[C@H](O)c3ccc(O)c4[nH]c(=O)ccc34)cc2)cc1-c1cccc(CN)c1`, the 50% effective concentration (EC50) is 0.316 nM in series [1], 0.0794 nM in [4], 25.1 nM in series [5] and 3.98 nM in series [6]. In addition, the Ki in series [2] was 1.58 nM. Moreover, the Ratio Ki in series [3] stood at 146. In addition, in [7], the outcome was Active.

Regarding `CC(C)(N)COc1ccc(Nc2ccc(CCNC[C@H](O)c3ccc(O)c(NC=O)c3)cc2)cc1`, the concentration for a half-maximal effect (EC50) in series [1] was 3.16 nM; in [4], 0.251 nM; in series [5], 39.8 nM; in series [6], 6.31 nM. In series [2], the inhibition constant (Ki) is 25.1 nM. The Ratio Ki in series [3] turned out to be 94.

As for `O=c1ccc2c([C@@H](O)CNCCc3ccc(Nc4ccc(OCCN5CCNCC5)cc4)cc3)ccc(O)c2[nH]1`, the EC50 was 1.58 nM in series [1], 0.126 nM in series [4], 39.8 nM in [5] and 10 nM in series [6]. The compound also gave a Ki in [2] of 10 nM. In addition, the Ratio Ki in series [3] stood at 116. The pKa in [17] amounted to 9.1.

`COc1ccc(Nc2ccc(CCNC[C@H](O)c3ccc(O)c4[nH]c(=O)ccc34)cc2)cc1-c1ccccc1`: in series [2], the inhibition constant (Ki) was 6.31 nM. For the same compound, the Ratio Ki in [3] came to 115. Further, the result in series [7] was Active.

(Values after ChEMBL document CHEMBL3297645, “Discovery of TD-4306, a long-acting β2-agonist for the treatment of asthma and COPD” (Bioorg Med Chem Lett, 2014).)
